Data from ChEMBL document CHEMBL4390691, “Discovery of 1,3-dihydro-2H-imidazo[4,5-c]quinolin-2-ones based novel, potent and PI3Kδ selective inhibitors” (Bioorg Med Chem Lett, 2019).
Values belong to the molecule of their own block, whether it stands above or below them. Activity calls are given as the source filed them. The rule behind the calls is not given here.

Columns and labels:
[1] = molecular target: T1, Phosphatidylinositol 4,5-bisphosphate 3-kinase catalytic subunit delta isoform (Homo sapiens, UniProt O00329); assay: Inhibition of human PI3Kdelta using PIP2 as substrate after 1 hr
T1 sequence (O00329 whole entry): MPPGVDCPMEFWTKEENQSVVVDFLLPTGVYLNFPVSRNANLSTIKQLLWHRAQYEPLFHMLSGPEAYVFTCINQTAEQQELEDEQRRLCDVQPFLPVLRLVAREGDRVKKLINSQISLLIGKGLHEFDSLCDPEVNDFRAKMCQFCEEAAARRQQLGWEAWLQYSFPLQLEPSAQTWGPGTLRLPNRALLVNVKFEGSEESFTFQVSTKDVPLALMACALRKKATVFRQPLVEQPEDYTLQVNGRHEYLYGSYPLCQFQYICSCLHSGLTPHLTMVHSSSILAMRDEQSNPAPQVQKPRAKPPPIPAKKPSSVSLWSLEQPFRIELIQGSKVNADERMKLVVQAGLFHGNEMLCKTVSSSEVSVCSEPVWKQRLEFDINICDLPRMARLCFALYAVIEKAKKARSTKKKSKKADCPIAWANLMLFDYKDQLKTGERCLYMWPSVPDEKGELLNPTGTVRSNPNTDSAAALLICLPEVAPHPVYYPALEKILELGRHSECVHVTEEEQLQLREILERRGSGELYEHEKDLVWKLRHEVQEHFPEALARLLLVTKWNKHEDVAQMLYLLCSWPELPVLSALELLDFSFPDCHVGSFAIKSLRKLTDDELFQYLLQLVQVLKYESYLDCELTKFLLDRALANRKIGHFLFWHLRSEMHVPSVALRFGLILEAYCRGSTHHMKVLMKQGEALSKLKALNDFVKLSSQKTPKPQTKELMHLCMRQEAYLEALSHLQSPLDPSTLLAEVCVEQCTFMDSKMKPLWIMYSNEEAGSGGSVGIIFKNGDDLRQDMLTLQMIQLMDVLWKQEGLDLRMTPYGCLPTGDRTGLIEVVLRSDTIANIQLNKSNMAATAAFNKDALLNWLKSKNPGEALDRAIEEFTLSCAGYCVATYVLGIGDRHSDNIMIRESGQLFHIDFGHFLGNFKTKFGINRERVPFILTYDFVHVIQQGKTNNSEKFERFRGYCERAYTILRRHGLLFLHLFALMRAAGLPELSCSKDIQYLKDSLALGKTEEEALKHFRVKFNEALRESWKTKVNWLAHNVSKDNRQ

[2] = molecular target: Phosphatidylinositol 4,5-bisphosphate 3-kinase catalytic subunit alpha isoform (Homo sapiens, UniProt P42336); assay: Inhibition of human PI3Kalpha using PIP2 as substrate after 1 hr
Homo sapiens [3] = organism: Homo sapiens; assay: Selectivity ratio of IC50 for human PI3Kbeta to IC50 for human PI3Kdelta
Method in brief: (§1)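 IC50s for the PI3K α, β, γ and δ isoforms came from a commercial PI3K inhibitory activity assay kit. Each IC50 is the mean of at least two experiments. The ratio is the α, β or γ IC50 divided by the δ IC50.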

[4] = molecular target: Phosphatidylinositol 4,5-bisphosphate 3-kinase catalytic subunit beta isoform (Homo sapiens, UniProt P42338); assay: Inhibition of human PI3Kbeta using PIP2 as substrate after 1 hr
[5] = Clearance in C57BL/6J mouse at 1 mg/kg, iv measured up to 30 hrs by LC-MS/MS analysis; format: ADME, organism-based; settings: in vivo
Method in brief: (§2)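 Male C57BL/6J mice (n = 6) received single doses of 3 mg/kg po or 1 mg/kg iv. Plasma concentrations were measured by LC-MS. Values are mean ± SD. Oral bioavailability (%F) was calculated from the ratio to iv AUC.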

[6] = Oral bioavailability in C57BL/6J mouse at 3 mg/kg measured up to 30 hrs by LC-MS/MS analysis; format: ADME, organism-based; settings: in vivo; method in brief: as §2
CYP2C8 = molecular target: T2, CYP2C8 (Homo sapiens, UniProt P10632); assay: Inhibition of CYP2C8 in human liver microsomes at 10 uM using testosterone/dextromethorphan as probe substrate measured after 10 mins relative to control; format: ADME
T2 sequence (P10632 whole entry): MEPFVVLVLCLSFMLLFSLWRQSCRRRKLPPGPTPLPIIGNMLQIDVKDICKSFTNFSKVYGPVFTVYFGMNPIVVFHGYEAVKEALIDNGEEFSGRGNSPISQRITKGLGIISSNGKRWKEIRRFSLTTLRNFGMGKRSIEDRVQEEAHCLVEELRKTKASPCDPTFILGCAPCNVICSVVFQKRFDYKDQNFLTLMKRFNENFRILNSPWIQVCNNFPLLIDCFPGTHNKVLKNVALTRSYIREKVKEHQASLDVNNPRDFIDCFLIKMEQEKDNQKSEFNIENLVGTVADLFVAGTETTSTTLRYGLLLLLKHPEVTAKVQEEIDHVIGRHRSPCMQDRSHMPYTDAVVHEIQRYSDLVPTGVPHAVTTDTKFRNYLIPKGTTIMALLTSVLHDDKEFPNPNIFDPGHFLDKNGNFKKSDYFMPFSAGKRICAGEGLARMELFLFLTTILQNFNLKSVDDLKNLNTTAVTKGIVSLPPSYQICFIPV

CYP2C19 = CYP2C19 (Homo sapiens, UniProt P33261); assay: Inhibition of CYP2C19 in human liver microsomes at 10 uM using testosterone/dextromethorphan as probe substrate measured after 10 mins relative to control; format: ADME
[7] = molecular target: Phosphatidylinositol 4,5-bisphosphate 3-kinase catalytic subunit gamma isoform (Homo sapiens, UniProt P48736); assay: Inhibition of human PI3Kgamma using PIP2 as substrate after 1 hr
[8] = Cmax in C57BL/6J mouse at 3 mg/kg, po measured up to 30 hrs by LC-MS/MS analysis; format: ADME, organism-based; design: dose 3 mg/kg, route oral; settings: in vivo; method in brief: as §2
[9] = AUC (0 to infinity) in C57BL/6J mouse 1 mg/kg, iv measured up to 30 hrs by LC-MS/MS analysis; format: ADME, organism-based; design: dose 1 mg/kg, time infinity, route intravenous; settings: in vivo
Method in brief: (§3)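 Single-dose PK in male C57BL/6J mice (n = 6), dosed 1 mg/kg iv or 3 mg/kg orally. Plasma drug levels were measured by LC-MS, and PK parameters (Tmax, Cmax, t1/2, Cl, AUC, %F) were derived. Values are given as mean ± SD. Oral bioavailability was calculated against the iv AUC.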

Mus musculus [10] = assay: Antiarthritic activity in complete Freund's adjuvant-induced DBA1/J mouse arthritis model assessed as inhibition in clinical arthritis score at 30 mg/kg, po […] relative to control; format: functional, organism-based
Method in brief: (§4)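 Male DBA1j mice had arthritis induced with a collagen mixture and were enrolled once clinical signs appeared. Animals were split into four groups of eight: vehicle, a positive control and two doses of test compound. Treatment ran four weeks. The read-out was percentage inhibition of clinical arthritis score versus the vehicle group.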

Mus musculus [11] = assay: Antiarthritic activity in complete Freund's adjuvant-induced DBA1/J mouse arthritis model assessed as inhibition in clinical arthritis score at 10 mg/kg, po administered […] relative to control; format: functional, organism-based; method in brief: as §4
TMD8 [12] = assay: Antitumor activity against human TMD8 cells xenografted in SCID mouse assessed as decrease in tumor volume at 30 mg/kg/day, po QD for 16 days and measured every alternate day; format: functional; settings: 384 h
Method in brief: (§5)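 Male SCID mice were inoculated with TMD-8 cells. Oral doses of 3, 10 and 30 mg/kg/day were given. The efficacy endpoint was inhibition of tumor volume relative to the vehicle (untreated) group.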

Homo sapiens [13] = organism: Homo sapiens; assay: Selectivity ratio of IC50 for human PI3Kalpha to IC50 for human PI3Kdelta; method in brief: as §1
[14] = Tmax in C57BL/6J mouse at 3 mg/kg, po measured up to 30 hrs by LC-MS/MS analysis; format: ADME, organism-based; settings: in vivo; method in brief: as §2
TMD8 [15] = assay: Antiproliferative activity against human TMD8 cells; format: functional, cell-based
CYP2D6 = CYP2D6 (Homo sapiens, UniProt P10635); assay: Inhibition of CYP2D6 in human liver microsomes at 10 uM using testosterone/dextromethorphan as probe substrate measured after 10 mins relative to control; format: ADME
CYP3A4 = CYP3A4 (Homo sapiens, UniProt P08684); assay: Inhibition of CYP3A4 in human liver microsomes at 10 uM using testosterone/dextromethorphan as probe substrate measured after 10 mins relative to control; format: ADME
CYP1A2 = molecular target: T3, CYP1A2 (Homo sapiens, UniProt P05177); assay: Inhibition of CYP1A2 in human liver microsomes at 10 uM using testosterone/dextromethorphan as probe substrate measured after 10 mins relative to control; format: ADME
T3 sequence (P05177 whole entry): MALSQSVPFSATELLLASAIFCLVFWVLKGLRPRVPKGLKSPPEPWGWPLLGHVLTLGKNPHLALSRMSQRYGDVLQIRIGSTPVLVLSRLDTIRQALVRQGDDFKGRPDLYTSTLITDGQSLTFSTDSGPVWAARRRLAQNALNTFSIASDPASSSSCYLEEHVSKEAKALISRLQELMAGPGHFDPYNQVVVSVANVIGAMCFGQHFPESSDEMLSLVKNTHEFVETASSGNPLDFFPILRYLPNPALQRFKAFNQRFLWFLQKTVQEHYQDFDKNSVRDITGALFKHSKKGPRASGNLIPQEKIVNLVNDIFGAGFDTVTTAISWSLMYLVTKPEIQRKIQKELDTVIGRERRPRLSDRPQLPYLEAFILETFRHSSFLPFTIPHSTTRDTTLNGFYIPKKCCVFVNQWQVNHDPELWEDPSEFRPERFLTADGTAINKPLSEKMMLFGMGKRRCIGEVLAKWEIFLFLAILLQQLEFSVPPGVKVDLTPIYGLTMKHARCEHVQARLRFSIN

Homo sapiens [16] = organism: Homo sapiens; assay: Selectivity ratio of IC50 for human PI3Kgamma to IC50 for human PI3Kdelta; method in brief: as §1
[17] = Protein binding in DBA1/J mouse plasma; format: ADME, cell-free; settings: read-out: PPB (converted)
[18] = AUC (0 to infinity) in C57BL/6J mouse 3 mg/kg, po measured up to 30 hrs by LC-MS/MS analysis; format: ADME, organism-based; design: dose 3 mg/kg, route oral, time infinity; settings: in vivo; method in brief: as §3
[19] = Half life in C57BL/6J mouse at 3 mg/kg, po measured up to 30 hrs by LC-MS/MS analysis; format: ADME, organism-based; settings: in vivo; method in brief: as §2
[20] = molecular target: Voltage-gated inwardly rectifying potassium channel KCNH2 (Homo sapiens, UniProt Q12809); assay: Inhibition of human ERG
[21] = Toxicity in DBA1/J mouse assessed as reduction in body weight at 30 mg/kg, po administered for […] measured thrice per week; format: organism-based; settings: in vivo
Method in brief: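 The model was collagen-induced arthritis in male DBA1j mice, with eight per group and four weeks of treatment. Body weight was recorded three times weekly as a marker of treatment-related side effects.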

CYP2C9 = CYP2C9 (Homo sapiens, UniProt P11712); assay: Inhibition of CYP2C9 in human liver microsomes at 10 uM using testosterone/dextromethorphan as probe substrate measured after 10 mins relative to control; format: ADME
[22] = Toxicity in human TMD8 cells xenografted SCID mouse assessed as decrease in body weight at 30 mg/kg/day, po QD for 16 days; format: organism-based; settings: in vivo, 384 h
Method in brief: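 Male SCID mice bearing TMD-8 xenografts received oral doses of 3, 10 or 30 mg/kg/day. Body weight was recorded during treatment.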

[23] = molecular target: Serine/threonine-protein kinase mTOR (Homo sapiens, UniProt P42345); assay: Inhibition of mTOR (unknown origin) assessed as reduction in p70S6K phosphorylation
TMD8 [24] = assay: Antitumor activity against human TMD8 cells xenografted in SCID mouse assessed as decrease in tumor volume at 3 to 30 mg/kg/day, po QD for 16 days and measured every alternate day; format: functional, organism-based; method in brief: as §5

Chain of Phosphatidylinositol 4,5-bisphosphate 3-kinase catalytic subunit alpha isoform (P42336 whole entry, looked up, canonical isoform): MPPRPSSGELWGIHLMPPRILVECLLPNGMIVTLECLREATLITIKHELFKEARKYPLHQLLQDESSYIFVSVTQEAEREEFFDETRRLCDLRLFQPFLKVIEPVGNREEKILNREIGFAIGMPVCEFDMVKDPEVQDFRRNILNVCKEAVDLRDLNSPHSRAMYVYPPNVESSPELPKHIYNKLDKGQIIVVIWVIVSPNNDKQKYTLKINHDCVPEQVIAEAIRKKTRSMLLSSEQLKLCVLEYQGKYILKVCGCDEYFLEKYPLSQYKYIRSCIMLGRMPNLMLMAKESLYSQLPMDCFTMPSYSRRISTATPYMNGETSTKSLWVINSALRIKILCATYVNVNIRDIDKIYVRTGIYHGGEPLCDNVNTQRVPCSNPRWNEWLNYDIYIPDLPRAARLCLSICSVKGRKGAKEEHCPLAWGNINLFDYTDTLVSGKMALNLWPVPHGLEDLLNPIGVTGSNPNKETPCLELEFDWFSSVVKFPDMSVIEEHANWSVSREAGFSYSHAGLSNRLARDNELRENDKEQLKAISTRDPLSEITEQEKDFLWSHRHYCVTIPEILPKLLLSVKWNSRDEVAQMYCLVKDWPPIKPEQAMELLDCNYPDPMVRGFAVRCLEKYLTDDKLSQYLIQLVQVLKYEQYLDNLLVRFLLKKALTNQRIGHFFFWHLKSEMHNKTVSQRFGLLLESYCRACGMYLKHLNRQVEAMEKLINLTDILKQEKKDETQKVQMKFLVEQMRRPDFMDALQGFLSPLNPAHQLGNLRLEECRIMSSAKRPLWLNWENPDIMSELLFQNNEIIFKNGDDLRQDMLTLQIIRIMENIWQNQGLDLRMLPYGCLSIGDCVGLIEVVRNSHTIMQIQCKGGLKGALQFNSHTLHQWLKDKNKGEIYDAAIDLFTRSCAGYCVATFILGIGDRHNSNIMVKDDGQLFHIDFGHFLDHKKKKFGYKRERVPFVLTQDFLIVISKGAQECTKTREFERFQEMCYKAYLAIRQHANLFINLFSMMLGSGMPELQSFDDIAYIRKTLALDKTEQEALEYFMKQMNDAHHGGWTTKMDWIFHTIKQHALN
Chain of CYP2C19 (P33261 whole entry, canonical isoform): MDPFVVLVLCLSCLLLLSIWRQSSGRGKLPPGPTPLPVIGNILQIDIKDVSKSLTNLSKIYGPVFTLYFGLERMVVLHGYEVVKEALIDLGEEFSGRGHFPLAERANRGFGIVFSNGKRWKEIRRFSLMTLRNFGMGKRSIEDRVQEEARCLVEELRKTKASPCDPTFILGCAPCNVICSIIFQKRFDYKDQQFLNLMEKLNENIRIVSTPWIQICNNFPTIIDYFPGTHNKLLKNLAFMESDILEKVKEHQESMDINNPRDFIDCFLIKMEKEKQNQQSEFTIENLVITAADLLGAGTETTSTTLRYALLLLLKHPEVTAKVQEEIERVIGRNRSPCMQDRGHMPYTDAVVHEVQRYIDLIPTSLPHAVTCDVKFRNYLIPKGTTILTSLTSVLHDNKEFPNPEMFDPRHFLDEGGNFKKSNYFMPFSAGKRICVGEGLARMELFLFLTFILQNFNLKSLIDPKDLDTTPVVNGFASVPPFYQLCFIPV
Chain of CYP2C9 (P11712 whole entry): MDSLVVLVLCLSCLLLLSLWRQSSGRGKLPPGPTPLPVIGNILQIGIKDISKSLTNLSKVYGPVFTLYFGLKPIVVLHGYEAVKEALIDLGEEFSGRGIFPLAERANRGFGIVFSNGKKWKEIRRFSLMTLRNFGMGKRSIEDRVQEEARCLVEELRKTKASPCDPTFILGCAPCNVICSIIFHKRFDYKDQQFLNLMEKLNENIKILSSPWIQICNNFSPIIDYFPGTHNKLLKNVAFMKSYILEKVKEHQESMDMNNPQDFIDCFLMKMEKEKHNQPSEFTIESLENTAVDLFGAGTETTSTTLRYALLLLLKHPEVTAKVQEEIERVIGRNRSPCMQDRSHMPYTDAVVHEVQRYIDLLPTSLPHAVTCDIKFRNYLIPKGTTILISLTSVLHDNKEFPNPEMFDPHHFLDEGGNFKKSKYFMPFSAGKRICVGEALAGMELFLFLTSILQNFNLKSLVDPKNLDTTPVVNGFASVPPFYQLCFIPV
Chain of CYP3A4 (P08684 whole entry): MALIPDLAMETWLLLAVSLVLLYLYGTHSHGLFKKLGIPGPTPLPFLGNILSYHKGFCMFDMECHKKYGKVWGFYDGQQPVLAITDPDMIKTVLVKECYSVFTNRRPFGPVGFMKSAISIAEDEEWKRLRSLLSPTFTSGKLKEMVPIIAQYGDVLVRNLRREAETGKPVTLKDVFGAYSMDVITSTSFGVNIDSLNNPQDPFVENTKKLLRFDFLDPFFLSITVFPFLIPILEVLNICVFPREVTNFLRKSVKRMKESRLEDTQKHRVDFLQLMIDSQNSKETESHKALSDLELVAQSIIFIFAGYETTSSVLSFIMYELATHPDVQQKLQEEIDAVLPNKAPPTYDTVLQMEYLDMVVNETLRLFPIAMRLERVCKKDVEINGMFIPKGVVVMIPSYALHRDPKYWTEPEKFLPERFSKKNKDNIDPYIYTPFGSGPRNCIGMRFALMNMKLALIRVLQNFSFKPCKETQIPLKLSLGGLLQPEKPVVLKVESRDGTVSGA
Chain of Voltage-gated inwardly rectifying potassium channel KCNH2 (Q12809 whole entry): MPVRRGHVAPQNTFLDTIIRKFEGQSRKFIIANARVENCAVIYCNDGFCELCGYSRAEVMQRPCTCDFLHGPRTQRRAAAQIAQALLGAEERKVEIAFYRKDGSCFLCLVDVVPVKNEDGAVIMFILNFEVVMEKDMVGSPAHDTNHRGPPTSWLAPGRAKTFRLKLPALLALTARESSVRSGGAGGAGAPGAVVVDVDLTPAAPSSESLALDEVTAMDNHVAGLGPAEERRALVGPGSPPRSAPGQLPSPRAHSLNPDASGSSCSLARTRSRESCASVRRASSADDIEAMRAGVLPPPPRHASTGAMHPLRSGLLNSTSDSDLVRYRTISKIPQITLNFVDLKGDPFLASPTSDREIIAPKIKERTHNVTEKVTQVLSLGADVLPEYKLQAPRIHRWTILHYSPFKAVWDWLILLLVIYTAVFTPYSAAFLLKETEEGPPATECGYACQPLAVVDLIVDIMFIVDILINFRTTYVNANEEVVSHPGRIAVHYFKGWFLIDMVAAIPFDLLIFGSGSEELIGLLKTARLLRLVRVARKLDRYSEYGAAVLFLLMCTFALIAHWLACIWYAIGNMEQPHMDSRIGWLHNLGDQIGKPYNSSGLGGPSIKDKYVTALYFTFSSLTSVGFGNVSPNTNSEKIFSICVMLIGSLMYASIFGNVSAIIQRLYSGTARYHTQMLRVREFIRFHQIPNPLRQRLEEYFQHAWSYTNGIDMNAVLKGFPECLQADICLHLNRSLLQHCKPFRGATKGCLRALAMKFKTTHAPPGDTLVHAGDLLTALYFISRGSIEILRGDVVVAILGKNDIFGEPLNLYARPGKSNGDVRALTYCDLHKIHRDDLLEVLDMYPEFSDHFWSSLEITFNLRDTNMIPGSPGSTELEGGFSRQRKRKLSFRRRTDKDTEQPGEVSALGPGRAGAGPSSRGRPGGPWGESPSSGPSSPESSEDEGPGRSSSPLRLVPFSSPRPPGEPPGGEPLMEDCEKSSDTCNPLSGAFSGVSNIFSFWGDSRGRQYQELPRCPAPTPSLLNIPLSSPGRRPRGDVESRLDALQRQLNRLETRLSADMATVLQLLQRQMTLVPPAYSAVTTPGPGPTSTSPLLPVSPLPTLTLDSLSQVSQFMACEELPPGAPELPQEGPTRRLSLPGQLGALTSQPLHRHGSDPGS
Chain of CYP2D6 (P10635 whole entry): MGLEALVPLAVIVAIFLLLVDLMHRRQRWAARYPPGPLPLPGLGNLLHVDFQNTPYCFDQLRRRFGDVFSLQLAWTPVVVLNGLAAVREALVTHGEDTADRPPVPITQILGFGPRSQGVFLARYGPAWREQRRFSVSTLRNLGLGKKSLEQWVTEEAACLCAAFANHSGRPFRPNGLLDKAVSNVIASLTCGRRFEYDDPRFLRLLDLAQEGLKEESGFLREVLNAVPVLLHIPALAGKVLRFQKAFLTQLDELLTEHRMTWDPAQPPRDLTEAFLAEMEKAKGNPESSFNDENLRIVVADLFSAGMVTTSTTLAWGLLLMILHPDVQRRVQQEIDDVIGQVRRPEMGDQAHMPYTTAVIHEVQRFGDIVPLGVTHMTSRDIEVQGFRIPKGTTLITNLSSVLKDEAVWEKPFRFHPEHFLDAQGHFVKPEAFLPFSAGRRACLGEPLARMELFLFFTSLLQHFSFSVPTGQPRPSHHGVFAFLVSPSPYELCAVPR

IC50 [1]: 20 nM
Compound: COc1ccc(Cn2c(=O)n(C)c3c4cc(-c5cccnc5)ccc4ncc32)cc1

IC50 [2]: 891 nM | Ratio IC50 (Homo sapiens [3]): 310 | IC50 [4]: 589 nM | clearance [5]: 8.24 mL/min/kg | bioavailability [6]: 68.9% | inhibition at 10 min, 10 µM (CYP2C8): < 10% | inhibition at 10 min, 10 µM (CYP2C19): < 10% | IC50 [7]: 112 nM | Cmax [8]: 1280 ng/mL | AUC [9]: 1850 ng·h/mL | Ratio IC50 (Homo sapiens [13]): 469 | Tmax [14]: 0.25 h | inhibition at 10 min, 10 µM (CYP2D6): < 10% | inhibition at 10 min, 10 µM (CYP3A4): < 10% | inhibition at 10 min, 10 µM (CYP1A2): < 10% | Ratio IC50 (Homo sapiens [16]): 59 | fraction unbound [17]: 0.11 | AUC [18]: 3830 ng·h/mL | half-life [19]: 3.48 h | IC50 [1]: 1.9 nM | inhibition at 10 min, 10 µM (CYP2C9): < 10% | IC50 [23]: > 1000 nM
Compound: COc1ccc(Cn2c(=O)n(C)c3c4cc(-c5cnc(OC)c(NS(C)(=O)=O)c5)ccc4ncc32)cc1
inhibition (Mus musculus [10]): Active | inhibition (Mus musculus [11]): Active | inhibition in vivo at 30 mg/kg/day (TMD8 [12]): 100% | IC50 (TMD8 [15]): 340 nM | IC50 [20]: > 30000 nM | Activity [21]: Non-Toxic | Activity [22]: Non-Toxic | Activity (TMD8 [24]): Dose-dependent effect
